Bioassay records deposited in PubChem by Broad Institute.
CAL PDZ FP-1: human CAL PDZ-peptide interaction inhibition; Q9HD26; purified CAL PDZ, TMR-peptide fluorescence polarization, 1 h; inhibition, % at 20 µM; actives 0.02% (n = 330,000);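 active means highest replicate inhibition of at least 40%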;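 further: plate controls were DMSO neutral control wells for no effect and unlabeled competitor peptide control wells for full effect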
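Test system: purified CerCALP PDZ construct; Compound dosing: one concentration, 20 µM compound; Also added: TMR-labelled reporter peptide T*-PRC34 bound in PDZ groove; Read-out: inhibition from polarization loss; Controls: unlabelled peptide and DMSO controls; Signal: FP readout, S and P plane fluorescence; Incubation: 1 h at RT.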
ARNT-TACC3 inh: disrupts binding between human ARNT and TACC3. Q9Y6A5. AlphaScreen His-ARNT PAS-B/GST-TACC3 binding, luminescence; TACC3 fragment carries E629A point mutation. inhibition, % at 9.99 µM. actives 0.66% (n = 390,000). AID 623870;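 active means mean inhibition of replicates at least 50% and at least half of replicates each reaching 50%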;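 further: 0% = complete ARNT plus TACC3 wells and 100% = ARNT alone without TACC3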
SR-BI DiI inh: mouse SR-BI HDL lipid transfer inhibition. ldlA[mSR-BI] CHO cells, DiI-HDL uptake fluorescence, 3 h. inhibition, % at 12.5 µM. actives 0.96% (n = 320,000). Q61009;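 active means mean replicate inhibition of at least 70% and a set share of replicates each scoring 70 or more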;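 further: 0% = median of neutral control wells and 100% = median of positive control wells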
Target sequence (Q61009 whole entry, looked up): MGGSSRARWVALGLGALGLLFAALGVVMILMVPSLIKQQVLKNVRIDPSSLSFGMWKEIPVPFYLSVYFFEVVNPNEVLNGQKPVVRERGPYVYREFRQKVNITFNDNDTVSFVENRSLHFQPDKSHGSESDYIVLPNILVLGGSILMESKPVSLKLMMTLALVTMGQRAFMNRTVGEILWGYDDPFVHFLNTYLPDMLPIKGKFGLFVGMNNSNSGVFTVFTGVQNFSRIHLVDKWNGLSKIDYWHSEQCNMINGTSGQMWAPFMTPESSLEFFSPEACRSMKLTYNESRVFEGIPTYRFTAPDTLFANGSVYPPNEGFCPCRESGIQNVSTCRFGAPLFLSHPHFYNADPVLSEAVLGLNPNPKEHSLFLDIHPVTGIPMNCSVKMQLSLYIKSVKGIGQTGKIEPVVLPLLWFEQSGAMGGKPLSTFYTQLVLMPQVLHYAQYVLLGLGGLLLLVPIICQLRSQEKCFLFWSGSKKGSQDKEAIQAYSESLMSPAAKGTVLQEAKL
SR-BI DiI-HDL act: activators of SR-BI mediated HDL lipid uptake; actives 0.096% (n = 320,000); activation, % at 12.5 µM; CHO ldlA[mSR-BI] cells, DiI-HDL uptake fluorescence, 3 h; 100 = double the neutral-control signal; AID 504775;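 active means mean replicate activation of at least 60% and every replicate at or above 60%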;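 further: 0% = median plate neutral-control signal and 100% = twice that signal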
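Test system: SR-BI-overexpressing, LDLR-lacking CHO cells. Measured by: DiI fluorescence, bottom read. Medium: Ham's F12 with 0.5% BSA, HEPES 25 mM, pH 7.4. Timing: 3 h uptake period with compound, 37 °C.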
CAL PDZ FP-2: inhibitors of human CAL PDZ peptide binding; purified CAL PDZ, TMR-peptide fluorescence polarization, 1 h; inhibition, % at 24.9 µM; actives 0.92% (n = 300,000); AID 602252;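 active means mean inhibition of at least 30% with at least half of replicates also reaching 30%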;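 further: 0% = DMSO neutral control and 100% = excess unlabeled competitor peptide PRC23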
miR122 inh: blocks miR-122 activity in Huh7 sensor cells. Huh7 miR-122 Renilla luciferase sensor, 48 h; neutral wells = 0, positive control = 100. activation (reporter increase), % at 12.5 µM. actives 0.3% (n = 340,000). AID 602342;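 active means mean replicate activation score at least 90 and every replicate individually at or above 90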;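 further: higher luciferase means less miR-122 activity so hits act as miR-122 inhibitors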
ARNT Alpha ctr-1: AlphaScreen artifact in ARNT/TACC3 counter-screen; shares compounds with ARNT-TACC3 inh; His-ARNT PASB-GST AlphaScreen artifact counter-screen, luminescence; AC50, µM (highest dose often 68 µM), inactives show top-dose activity change, negative = signal decrease; actives 50% (n = 1,200);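 active means every separate test run was called active for a drop in luminescence, with AC50 within twice the top valid dose, actives reach about 71 µM in these data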
ARNT Alpha ctr-2: counter-screen for ARNT-TACC3 inhibitors: AlphaScreen artifacts; shares compounds with ARNT-TACC3 inh; Dual-tagged His-ARNT PASB-GST AlphaScreen artifact counter-screen; AC50, µM; actives 70% (n = 45); AID 720564;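 active means luminescence drop, with half-maximal potency fitted within twice the sample's top valid dose, cut at about 70 µM in these data; inactive means the rest, including signal moving the wrong way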
The depositor's hits bear a star; . = no result given; + = active, no number; [ ] = dose if it differs, or a comment. Hits are enriched below; roughly 2.1% of the tested compounds scored in any of these assays.

SMILES	CAL PDZ FP-1	ARNT-TACC3 inh	SR-BI DiI inh	SR-BI DiI-HDL act	CAL PDZ FP-2	miR122 inh	ARNT Alpha ctr-1	others
O=C1Nc2ccc(Br)cc2C1(O)c1ccccc1 (stereo not drawn)	0	-16	-19	19	.	2	.
O=C(CCc1ccccc1)Nc1nnc(-c2ccccn2)o1	-3	52*	-27	27	5	.	-6%
O=C(NC[C@@H]1[C@H](c2ccccc2)[C@H](CO)N1Cc1ccccn1)C1CCCC1	.	53*	.	.	.	21[16.7 µM]	-25%[42 µM]
COc1cccc(CNCc2ccccn2)c1OC	-2	61*	-4	4	1	-1	-5%
CCC(=O)Nc1ccc2c(c1)OC[C@@H](C)N(Cc1ccncc1)C[C@H](C)[C@H](OC)CN(C)C2=O	.	-20	.	.	.	-8[16.7 µM]	.
O=S1(=O)N=C(N/N=C/c2ccccn2)c2ccccc21	0	59*	-37	37	-1	.	24µM*
Cc1ccc2nc(-c3ccc(NC(=O)CSc4nccc(=O)[nH]4)cc3)sc2c1	-2	.	-2	2	-12	.	.
Cc1ccc(NC(=O)CCn2c(=O)c3cccn3c3ccccc32)c(C)c1	-1	-2	48	-48	2	7	.
CCC(C)C(NC(=O)C1CCC(C)CC1)C(=O)Nc1cc(OC)ccc1OC (stereo not drawn)	-2	-2	56	-56	-1	15	.
C[C@@H]1CN([C@@H](C)CO)C(=O)c2cc(NC(=O)NC3CCCCC3)ccc2O[C@@H](C)CCCCO[C@@H]1CN(C)S(=O)(=O)c1cccs1	.	11	.	.	.	1[16.7 µM]	.
CCOc1cccc(/C=N/NC(=O)c2cc(-c3cccn3C)n[nH]2)c1O	.	51*	104*	-104	-7	.	-31%
CCOc1cc(CNCc2ccccn2)cc(Cl)c1OC	0	53*	13	-13	.	-8	-30%
CC(C)(C)C1=CC(=Nc2ccccc2N)C=C(C(C)(C)C)C1=O	0	54*	41	-41	-4	12	1.5µM*
COc1ccc(NS(=O)(=O)c2cc(NC(=O)c3cnc(C)cn3)ccc2N2CCCC2)cc1	0	4	32	-32	3	78	.
C[C@H]1CN([C@@H](C)CO)C(=O)c2cc(NS(=O)(=O)c3ccccc3)ccc2O[C@@H]1CN(C)C(=O)Nc1ccc(C(F)(F)F)cc1	.	.	.	.	.	1[16.7 µM]	.
N#Cc1ccc(CC(=O)c2ccccc2)[nH]c1=O	24	+	-1	1	-5	-7	-12%
Cc1ccc(/C=N/Nc2cn[nH]c(=O)n2)o1	-1	57*	-1	1	4	.	-11%
O=C(c1cc(-c2ccccc2)on1)N1CCC(CO)CC1	.	.	.	.	.	.	-2%[38 µM]
c1ccc(CSc2ccc(-c3ccccn3)nn2)nc1	-1	64*	-13	13	2	.	9.1µM*
COCC(=O)N(C)C[C@@H]1Oc2ncc(-c3ccc(C#N)cc3)cc2C(=O)N([C@H](C)CO)C[C@H]1C	.	20	.	.	.	-3[16.7 µM]	.
Cc1ccc(-n2nc(C)cc2NC(=O)CC#N)cc1	0	.	16	-16	-7	.	.
CCC(=O)NC(c1cc(Cl)c2cccnc2c1O)C1CC1 (stereo not drawn)	-1	58*	-5	5	-5	.	37µM*
O=C(N[C@H]1CC[C@H](CCn2cc(-c3ccccn3)nn2)O[C@@H]1CO)c1ccncc1	.	65*	.	.	.	.	48µM*
CC(C)CC#Cc1ccc2c(c1)O[C@H](CN(C)Cc1ccccc1F)[C@H](C)CN([C@@H](C)CO)S2(=O)=O	.	8	.	.	.	26[16.7 µM]	.
COc1cc(CNCc2ccccn2)ccc1OCc1ccc(Cl)cc1Cl	-2	55*	13	-13	-4	3	-39%
